Target: Glutamate NMDA receptor
Assay: In vitro concentration required to inhibit specific [3H]MK-801 radioligand binding to N-methyl-D-aspartate (NMDA) receptor on rat brain membrane
In short: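 Rat brain crude synaptic membranes, thawed, pretreated at 1 mg protein/mL with 0.01% Triton X-100 for 15 min at 37 °C, then washed three times by centrifugation. Filtration stop. IC50 taken from displacement curves or nonlinear least-squares regression.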

Row | SMILES | IC50
1 | C/[N+](=C(/[NH-])Nc1cccc([N+](=O)[O-])c1)c1cccc2ccccc12 | 2800 nM
2 | CC(C)c1ccccc1N=C(N)Nc1ccccc1C(C)C | 217 nM
3 | Cc1cccc(NC(=N)Nc2cccc(C)c2)c1 | 335 nM
4 | CCc1ccccc1NC(=N)Nc1ccccc1CC | 820 nM
5 | NC(=Nc1ccccc1I)Nc1ccccc1I | 228 nM
6 | NC(=Nc1cccc2ccccc12)N(c1ccccc1)c1cccc2ccccc12 | 484 nM
7 | CCN(C(=N)N(C)c1cccc2ccccc12)c1cccc2ccccc12 | 53 nM
8 | NC(=Nc1cccc2ccccc12)N1CCCCCC1 | 10000 nM
9 | N=C(Nc1cccc2c1CCC2)Nc1cccc2c1CCC2 | 506 nM
10 | CCc1cccc(N=C(N)N(C)c2cccc3ccccc23)c1 | 537 nM
11 | Cc1cccc(N=C(N)N(C)c2cccc(C)c2)c1 | 1990 nM
12 | CCc1cccc(N(CC)C(N)=Nc2cccc3ccccc23)c1 | 73 nM
13 | CN(C(=N)Nc1cccc2ccccc12)c1cccc([N+](=O)[O-])c1 | 87 nM
14 | N=C(Nc1cccc2ccccc12)N1CCC(c2ccccc2)CC1 | 10000 nM
15 | CN(C(N)=Nc1cccc(N=[N+]=[N-])c1)c1cccc2ccccc12 | 1690 nM
16 | N=C(N1CCc2ccccc21)N1CCc2ccccc21 | > 100000 nM
17 | N=C(Nc1ccccc1)Nc1ccccc1 | 3450 nM
18 | CCc1ccc(NC(=N)Nc2ccc(CC)cc2)cc1 | 10300 nM
19 | CC(C)(C)c1ccccc1NC(=N)Nc1ccccc1C(C)(C)C | 38300 nM
20 | CCc1cccc(NC(=N)Nc2cccc(CC)c2)c1 | 168 nM
21 | CCCc1cccc(NC(=N)Nc2cccc(CCC)c2)c1 | 2000 nM
22 | N=C(Nc1cccc2ccccc12)Nc1cccc2ccccc12 | 330 nM
23 | NC(=Nc1ccc(Br)cc1)Nc1ccc(Br)cc1 | 34000 nM
24 | NC(=Nc1ccccc1-c1ccccc1)Nc1ccccc1-c1ccccc1 | 10000 nM
25 | Cc1ccc(N=C(N)Nc2ccc(C)cc2)cc1 | 13300 nM

Row | SMILES | IC50
26 | CC(C)c1ccc(NC(=N)Nc2ccc(C(C)C)cc2)cc1 | 23200 nM
27 | CC(C)c1cccc(NC(=N)Nc2cccc(C(C)C)c2)c1 | 407 nM
28 | CCc1cccc(N(C)C(=N)N(CC)c2cccc3ccccc23)c1 | 97 nM
29 | CN(C(=N)N(C)c1cccc2ccccc12)c1cccc2ccccc12 | 69 nM
30 | CN(C(N)=Nc1cccc2ccccc12)c1cccc2ccccc12 | 115 nM
31 | CN(C(N)=Nc1cccc(N)c1)c1cccc2ccccc12 | 10000 nM
32 | CCc1cccc(N=C(N)N2CCC(c3ccccc3)CC2)c1 | 10000 nM
33 | Cc1cccc(NC(=N)Nc2cccc3ccccc23)c1 | 192 nM
34 | CC(C)c1ccccc1N=C(N)Nc1cccc2ccccc12 | 102 nM
35 | CCc1cccc(N(C)C(=N)N(C)c2cccc3ccccc23)c1 | 100 nM
36 | CN(C(=N)N(c1ccccc1)c1cccc2ccccc12)c1cccc2ccccc12 | 470 nM
37 | CN(C(N)=Nc1cccc2ccccc12)c1cccc(N=[N+]=[N-])c1 | 65 nM
38 | NC(=Nc1cccc2ccccc12)Nc1ccccc1I | 209 nM
39 | CN(C(N)=Nc1cccc2ccccc12)c1ccccc1 | 1030 nM
40 | CCN(C(N)=Nc1cccc2ccccc12)c1cccc2ccccc12 | 117 nM
41 | NC(=Nc1cccc2ccccc12)NCc1ccccc1 | 2900 nM
42 | N=C(Nc1cccc2ccccc12)N1CCCCC1 | 10000 nM
43 | COc1cccc(N=C(N)Nc2cccc(OC)c2)c1 | 493 nM
44 | CCc1cccc(NC(=N)Nc2cccc3ccccc23)c1 | 39 nM
45 | N=C(Nc1ccc2ccccc2c1)Nc1ccc2ccccc2c1 | 12700 nM
46 | CC(C)c1ccccc1N=C(N)N(C)c1cccc2ccccc12 | 859 nM
47 | CN(C(N)=Nc1cccc2ccccc12)c1cccc(N)c1 | 2070 nM
48 | CCc1cccc(N(C)C(N)=Nc2cccc3ccccc23)c1 | 36 nM
49 | Cc1ccccc1NC(=N)Nc1ccccc1C [DITOLYLGUANIDINE] | 9120 nM

Target: not listed separately
Assay: Tested in vitro for the concentration required to inhibit specific [3H]DTG radioligand binding to sigma receptor on guinea pig brain membrane

Row | SMILES | IC50
50 | CCc1ccccc1NC(=N)Nc1ccccc1CC | 14 nM
51 | CCc1ccc(NC(=N)Nc2ccc(CC)cc2)cc1 | 245 nM
52 | CC(C)(C)c1ccccc1NC(=N)Nc1ccccc1C(C)(C)C | 356 nM
53 | NC(=Nc1ccccc1-c1ccccc1)Nc1ccccc1-c1ccccc1 | 8110 nM

From ChEMBL document CHEMBL1127479, “Synthesis and structure-activity studies of N,N'-diarylguanidine derivatives. N-(1-naphthyl)-N'-(3-ethylphenyl)-N'-methylguanidine: a new, selective noncompetitive NMDA receptor antagonist” (J Med Chem, 1994)
